Results from PubChem BioAssay AID493069 (Broad Institute, 2011).
Values joined by “and” are separate entries in the source; they are usually repeats but may differ in a detail not shown here. Equal values may be shown once. Results filed as inconclusive are left out. Active and inactive are the calls of the source.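 The calls were made as follows: active = growth-curve midpoint potency at or below a set limit tied to the top tested dose, or full inhibition throughout; inconclusive = flat partial inhibition between 30 and 70%, or poor fit; inactive = the rest.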

System: not listed separately
Assay: fluconazole-treated resistant Candida growth reduction – CaCi-8 resistant strain, dry powder, set 6, antifungal resistance reversal project, dose response (AID 493069)
Conditions: C. albicans CaCi-8 + fluconazole, Alamar Blue, 48 h; at 2.6 µM (top of the series)
Method in brief: (§1)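 Assay system: Fluconazole-resistant Candida albicans isolate CaCi-8 | Quantity: Fungal inoculum at starting OD600 of 0.00015 | Medium: MOPS-buffered RPMI 1640 defined medium plus Pen/Strep | Also added: Fluconazole at 8 µg/mL in the growth medium | Times: Compound exposure 48 h 37 °C, Alamar Blue 2 h RT | Signal: Alamar Blue fluorescence, Ex 544/Em 590 nm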

Structure (SMILES)	growth change, negative = inhibition
COc1ccc2c(c1)c1nc3n(c(=O)c1n2CC(=O)N1CCC(C)CC1)CCS3	-12.4% (inactive)

Same assay, conditions: C. albicans CaCi-8 + fluconazole, Alamar Blue, 48 h; at 26 µM (top of the series)

Structure (SMILES)	growth change, negative = inhibition
O=C(Cn1c2ccc(F)cc2c2nc3n(c(=O)c21)CCS3)N1CCCCC1	-17% (inactive)
O=C(Cn1c2ccc(F)cc2c2nc3n(c(=O)c21)CCS3)N1CCCCCC1	-36.1% (inactive)
O=C(Cn1c2ccccc2c2nc3n(c(=O)c21)CCS3)NCCc1ccc(Cl)cc1	-16.6% (inactive)
O=C(Cn1c2ccc(F)cc2c2nc3n(c(=O)c21)CCS3)N1CCCC1	-25.5% (inactive)
O=C(Cn1c2ccccc2c2nc3n(c(=O)c21)CCCS3)c1ccc(F)cc1	-20.3% (inactive)
CCN(CC)C(=O)Cn1c2ccc(F)cc2c2nc3n(c(=O)c21)CCS3	3.38% (inactive)
CCN(CC)C(=O)Cn1c2ccccc2c2nc3n(c(=O)c21)CCS3	10.7% (inactive)

System: C. albicans CaCi-8 + fluconazole, Alamar Blue, 48 h
Assay: as above
Conditions: not given
Method in brief: as §1

Structure (SMILES)	AC50
COC(=O)Cn1nc(-c2ccc(C)cc2)c2ccccc21	13.8 µM
O=C(O)Cn1nc(-c2ccccc2)c2ccccc21	> 26 µM (inactive)
COC(=O)Cn1nc(-c2ccc(Cl)cc2)c2ccccc21	15.8 µM
COC(=O)Cn1nc(-c2ccccc2)c2ccccc21	4.99 µM
O=C(Cn1c2ccccc2c2nc3n(c(=O)c21)CCS3)N1CCCCC1	3.88 µM
O=C(Cn1c2ccccc2c2ccncc21)N1CCCCC1	26.2 µM
O=c1c2[nH]c3ccccc3c2nc2n1CCS2	17.6 µM
O=C(Cn1c2ccccc2c2nc3n(c(=O)c21)CCS3)N1CCCC1	1.43 µM and 6.75 µM
CC1CCN(C(=O)Cn2c3ccc(F)cc3c3nc4n(c(=O)c32)CCCS4)CC1	22.9 µM
O=C(Cn1c2ccccc2c2nc3n(c(=O)c21)CCS3)N1CCOCC1	4.83 µM
CC1CCN(C(=O)Cn2c3ccccc3c3nc4n(c(=O)c32)CCS4)CC1	5.56 µM
O=c1c2[nH]c3ccc(F)cc3c2nc2n1CCS2	5.76 µM
